Measured values taken from paper PMC5912898 (Nature chemical biology, 2017).
pIC50: −log10 of the molar value. Like-named read-outs stand apart in the source and are kept apart here. One block for each molecule: values may come before it.

Columns and labels:
CDK7/CycH/MNAT1 = CDK7/CycH/MNAT1 (Homo sapiens, UniProt P50613); experiment: Adapta Eu in vitro kinase assay; type: biochemical
CDK9/CycT1 = CDK9/CycT1 (Homo sapiens, UniProt P50750); experiment: Adapta Eu in vitro kinase assay; type: biochemical
panel of 468 kinases = experiment: Kinomescan kinome selectivity profiling; type: binding; settings: Kinomescan at 1μM
CDK9 [1] = target: T1, CDK9 (Homo sapiens, UniProt P50750); experiment: Kinomescan profiling; type: binding; settings: 1μM
DYRK1B = DYRK1B (Homo sapiens, UniProt Q9Y463); experiment: Kinomescan profiling; type: binding; settings: 1μM
CDK9 [2] = target: T1, CDK9; experiment: Kinativ live cell chemical proteomics; type: cell-based; settings: CRBN−/− MOLT4 cells, live cell treatment, 0.25μM
Summary of the method: (§1)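 Test compound was applied to intact MOLT4 cells (CRBN−/− or wildtype). Cells were then sonicated in 50 mM HEPES pH 7.5, 150 mM NaCl, 0.1% Triton X-100 with phosphatase inhibitors, and cleared. Lysate was labelled with desthiobiotin-ATP acylphosphate probe (20 μM final) for 10 min. Samples were reduced and alkylated for LC-MS/MS, and % inhibition was calculated from integrated peak areas against DMSO controls.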

CDK6 = CDK6 (Homo sapiens, UniProt Q00534); experiment: Kinativ live cell chemical proteomics; type: cell-based; settings: live cell treatment, 0.25μM
PCTAIRE1,PCTAIRE3 = experiment: Kinativ live cell chemical proteomics; type: cell-based, human; settings: live cell treatment, 0.25μM
PCTAIRE2 = PCTAIRE2 (Homo sapiens, UniProt Q00537); experiment: Kinativ live cell chemical proteomics; type: cell-based; settings: live cell treatment, 0.25μM
PCTAIRE2,PCTAIRE3 = experiment: Kinativ live cell chemical proteomics; type: cell-based, human; settings: live cell treatment, 0.25μM
GSK3A = GSK3A (Homo sapiens, UniProt P49840); experiment: Kinativ live cell chemical proteomics; type: cell-based; settings: live cell treatment, 0.25μM
Summary of the method: as §1

MOLT4 cells [3] = experiment: Proliferation assay; type: cell-based, human; settings: for pIC50: read-out: proliferation IC50
MOLT4 cells [4] = experiment: Apoptosis by immunoblot; type: cell-based, human; settings: wildtype MOLT4 cells, 250 nM
Summary of the method: (§2)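 Wildtype MOLT4 cells were treated with 250 nM test compound for the indicated times. They were lysed for 30 min on ice in RIPA buffer (pH 7.4) with protease and phosphatase inhibitors and nuclease. Lysates were clarified at 21,000g for 30 min at 4°C and protein measured by BCA. Blots were detected with infrared-labelled secondary antibodies.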

MOLT4 cells [5] = experiment: Annexin V flow cytometry of apoptotic cells; type: cell-based, human; settings: 250 nM, without washout
Summary of the method: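 MOLT4 cells were exposed to 250 nM test compound for 6 h, then either washed three times with media or left in compound, and collected 24 h later. Cells were PBS-washed, stained with FITC annexin V in HEPES/NaCl/CaCl₂ binding buffer (pH 7.4) at room temperature, and propidium iodide was added just before flow cytometry. Results are means ± s.d. of 3 biological replicates.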

CDK9 [6] = target: T1, CDK9; experiment: Bio-AT7519 pulldown target engagement; type: cell-based; settings: 6 hours, 1μM, 500nM or 250nM
Summary of the method: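 Live wildtype or CRBN−/− MOLT4 cells were exposed to DMSO or test compound for 6 h, then PBS-washed and lysed (50 mM Tris-HCl pH 8.0, 150 mM NaCl, 1% NP-40, 5 mM EDTA, 1 mM DTT, protease/phosphatase inhibitors). Clarified lysate (input sampled) was rotated overnight at 4°C with 1μM biotinylated AT7519, then captured on streptavidin resin for 3 h at 4°C. Beads were washed ×5, boiled, and immunoblotted.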

CDK2 = CDK2 (Homo sapiens, UniProt P24941); experiment: Bio-AT7519 pulldown target engagement; type: cell-based; settings: wildtype and CRBN−/− MOLT4 cells, 6 hours, 1μM, 500nM or 250nM
CDK7 = CDK7 (Homo sapiens, UniProt P50613); experiment: Bio-AT7519 pulldown target engagement; type: cell-based; settings: wildtype and CRBN−/− MOLT4 cells, 6 hours, 1μM, 500nM or 250nM
CDK9 [7] = target: T1, CDK9; experiment: Kinativ lysate chemical proteomics; type: binding; settings: MOLT4 cell lysate, 1uM
Summary of the method: (§3)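 MOLT4 lysate (sonicated in HEPES pH 7.5/NaCl/Triton buffer, then gel-filtered) was incubated 15 min in duplicate with test compound added from a 100X DMSO stock, or with DMSO alone. Desthiobiotin-ATP acylphosphate probe (20 μM final) was then added for 10 min. Peptides were analysed by LC-MS/MS, and % inhibition was calculated as 1 − treated/control signal.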

CDK10 [8] = target: T2, CDK10 (Homo sapiens, UniProt Q15131); experiment: Kinativ lysate chemical proteomics; type: binding; settings: MOLT4 cell lysate, 1uM
Summary of the method: as §3

[9] = tested on: RNA Pol II CTD Serine 2 phosphorylation; experiment: RNA Pol II CTD phosphorylation by immunoblot; type: cell-based, human; settings: MOLT4 cells
Summary of the method: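 MOLT4 cells lysed on ice for 30 min in RIPA buffer (pH 7.4) with protease and phosphatase inhibitors and 2.5 U/mL nuclease. Lysate spun at 21,000g, 30 min, 4°C, and protein measured by BCA. Blots probed with anti-phospho-CTD Ser2 alongside total Pol II and tubulin. Infrared-labelled secondaries; blots imaged on Odyssey.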

MCL-1 = MCL-1 protein level by immunoblot; type: cell-based, human; settings: wildtype MOLT4 cells, 250 nM time course
Summary of the method: as §2

CDK1/CycB = CDK1/CycB (Homo sapiens, UniProt P06493); experiment: Z'LYTE in vitro kinase assay; type: biochemical
Summary of the method: (§4)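 Inhibition of the recombinant cyclin-bound CDK complex was measured in a Z'LYTE kinase assay run by a contract service at the Km concentration of ATP.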

CDK2/CycA = CDK2/CycA (Homo sapiens, UniProt P24941); experiment: Z'LYTE in vitro kinase assay; type: biochemical
Summary of the method: as §4

CRBN−/− MOLT4 cells = experiment: Proliferation assay; type: cell-based; settings: Homo sapiens, MOLT-4, 72 h, read-out: proliferation IC50
Summary of the method: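 CRBN−/− MOLT4 cells were exposed to a range of test compound concentrations for 72 h. Viability was measured with CellTiter-Glo, and IC50 was derived by non-linear regression curve fitting.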

[10] = tested on: panel of eleven different leukemia cancer cell lines; experiment: Proliferation in leukemia cell line panel; type: cell-based
CDK9 [11] = target: T1, CDK9; experiment: CDK9 degradation by immunoblot; type: cell-based
CDK9 [12] = target: T1, CDK9; experiment: Multiplexed quantitative mass spectrometry-based proteomics; type: cell-based; settings: MOLT4 cells, 250nM, 2 hours, 4512 proteins quantified
Summary of the method: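 MOLT4 cells (RPMI-1640, 10% FBS, 1% Pen/Strep, 37°C, 5% CO₂) exposed to 250nM test compound for 2 hours. Proteins labelled with 10plex TMT isobaric tags and run on an Orbitrap Fusion using SPS-MS3. Threshold of 2 peptides per protein. Log fold-change vs p-value plotted. n=3 biological replicates.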

CDK1 mRNA = experiment: qPCR of mRNA levels; type: cell-based, human; settings: MOLT4 cells, 250nM, 8 hours
CDK7 mRNA = experiment: qPCR of mRNA levels; type: cell-based, human; settings: MOLT4 cells, 250nM, 8 hours
CDK10 [13] = target: T2, CDK10; experiment: CDK10 degradation by immunoblot; type: cell-based; settings: MOLT4 cells
Summary of the method: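 MOLT4 cells treated with test compound were lysed in RIPA buffer (pH 7.4) with protease and phosphatase inhibitors and nuclease for 30 min on ice. Lysates were clarified at 21,000g for 30 min at 4°C and quantified by BCA. CDK10 was immunoblotted and detected with infrared-labelled secondary antibodies.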

[14] = wildtype and CRBN−/− MOLT4 cells
[15] = 6-hour treatment then compound washout

T1 sequence (P50750 whole entry): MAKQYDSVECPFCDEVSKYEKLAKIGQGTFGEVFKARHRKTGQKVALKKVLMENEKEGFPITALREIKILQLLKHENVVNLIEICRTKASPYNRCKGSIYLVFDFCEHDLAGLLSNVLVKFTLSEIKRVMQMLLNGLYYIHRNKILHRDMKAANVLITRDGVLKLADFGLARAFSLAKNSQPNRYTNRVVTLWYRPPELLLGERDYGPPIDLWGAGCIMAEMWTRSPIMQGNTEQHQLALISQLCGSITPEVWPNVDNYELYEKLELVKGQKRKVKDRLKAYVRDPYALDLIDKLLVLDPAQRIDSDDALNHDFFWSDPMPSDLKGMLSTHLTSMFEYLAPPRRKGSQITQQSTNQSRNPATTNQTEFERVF
Sequence of PCTAIRE2 (Q00537 whole entry): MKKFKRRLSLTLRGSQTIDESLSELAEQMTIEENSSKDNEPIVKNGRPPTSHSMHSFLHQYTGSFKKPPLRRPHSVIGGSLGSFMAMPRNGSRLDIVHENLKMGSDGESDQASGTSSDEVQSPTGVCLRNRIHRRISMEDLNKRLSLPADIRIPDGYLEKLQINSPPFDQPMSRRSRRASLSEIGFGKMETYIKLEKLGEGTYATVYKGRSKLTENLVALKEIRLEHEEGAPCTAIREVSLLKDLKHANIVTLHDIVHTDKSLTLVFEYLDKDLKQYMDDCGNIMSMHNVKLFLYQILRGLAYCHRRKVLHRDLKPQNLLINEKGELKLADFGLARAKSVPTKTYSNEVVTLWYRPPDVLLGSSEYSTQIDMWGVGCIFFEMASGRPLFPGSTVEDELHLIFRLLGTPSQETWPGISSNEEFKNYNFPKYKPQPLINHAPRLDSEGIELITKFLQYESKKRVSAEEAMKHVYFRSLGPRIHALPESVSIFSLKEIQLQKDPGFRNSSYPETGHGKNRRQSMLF
Sequence of CDK9/CycT1 (P50750 whole entry): as the sequence (P50750 whole entry) above
Sequence of CDK9/CycT1 (O60563 whole entry partner): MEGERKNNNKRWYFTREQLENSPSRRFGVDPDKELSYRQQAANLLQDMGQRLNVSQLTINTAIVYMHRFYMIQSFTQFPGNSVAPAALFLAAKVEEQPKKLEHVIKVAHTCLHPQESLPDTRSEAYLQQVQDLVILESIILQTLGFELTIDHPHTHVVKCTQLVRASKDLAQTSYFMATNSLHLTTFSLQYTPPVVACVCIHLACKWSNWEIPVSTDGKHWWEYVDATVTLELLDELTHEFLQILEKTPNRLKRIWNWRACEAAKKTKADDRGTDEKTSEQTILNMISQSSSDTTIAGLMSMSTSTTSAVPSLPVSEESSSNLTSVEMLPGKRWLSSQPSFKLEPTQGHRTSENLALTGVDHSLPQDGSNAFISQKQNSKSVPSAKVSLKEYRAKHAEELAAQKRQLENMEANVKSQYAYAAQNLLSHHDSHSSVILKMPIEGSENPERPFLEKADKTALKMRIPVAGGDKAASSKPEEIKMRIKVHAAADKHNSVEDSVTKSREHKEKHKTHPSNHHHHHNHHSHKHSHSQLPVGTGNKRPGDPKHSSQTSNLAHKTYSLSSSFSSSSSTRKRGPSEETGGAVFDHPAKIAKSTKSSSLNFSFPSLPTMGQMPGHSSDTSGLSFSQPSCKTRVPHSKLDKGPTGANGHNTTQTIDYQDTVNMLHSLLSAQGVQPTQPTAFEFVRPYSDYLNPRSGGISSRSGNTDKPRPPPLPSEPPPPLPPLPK
Sequence of CDK6 (Q00534 whole entry): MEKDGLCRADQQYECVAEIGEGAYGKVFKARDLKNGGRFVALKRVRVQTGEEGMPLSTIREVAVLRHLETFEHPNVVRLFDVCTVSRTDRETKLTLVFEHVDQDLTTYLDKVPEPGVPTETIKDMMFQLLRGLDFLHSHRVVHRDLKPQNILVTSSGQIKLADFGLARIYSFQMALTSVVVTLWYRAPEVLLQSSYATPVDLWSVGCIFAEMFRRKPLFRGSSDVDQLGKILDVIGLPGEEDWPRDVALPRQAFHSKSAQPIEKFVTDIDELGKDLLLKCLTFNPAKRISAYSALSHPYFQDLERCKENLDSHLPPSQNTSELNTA
Sequence of CDK7/CycH/MNAT1 (P50613 whole entry): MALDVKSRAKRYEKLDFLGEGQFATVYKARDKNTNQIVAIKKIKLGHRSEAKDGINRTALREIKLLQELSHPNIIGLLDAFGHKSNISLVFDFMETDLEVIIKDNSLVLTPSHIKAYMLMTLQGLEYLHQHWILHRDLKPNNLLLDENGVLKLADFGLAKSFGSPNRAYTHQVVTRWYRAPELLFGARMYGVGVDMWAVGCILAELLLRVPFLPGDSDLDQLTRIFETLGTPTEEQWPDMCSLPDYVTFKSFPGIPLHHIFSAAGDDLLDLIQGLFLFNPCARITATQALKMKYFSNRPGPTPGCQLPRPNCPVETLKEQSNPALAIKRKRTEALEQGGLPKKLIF
Sequence of CDK7/CycH/MNAT1 (P51946 whole entry partner): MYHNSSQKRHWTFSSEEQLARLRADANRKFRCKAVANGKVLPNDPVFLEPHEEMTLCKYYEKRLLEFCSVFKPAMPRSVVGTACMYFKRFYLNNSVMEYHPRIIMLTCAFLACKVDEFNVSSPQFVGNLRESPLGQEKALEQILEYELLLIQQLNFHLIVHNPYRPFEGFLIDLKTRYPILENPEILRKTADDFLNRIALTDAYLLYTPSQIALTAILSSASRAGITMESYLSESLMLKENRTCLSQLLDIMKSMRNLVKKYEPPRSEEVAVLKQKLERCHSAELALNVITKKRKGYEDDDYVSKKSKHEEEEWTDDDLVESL
Sequence of CDK7/CycH/MNAT1 (P51948 whole entry partner): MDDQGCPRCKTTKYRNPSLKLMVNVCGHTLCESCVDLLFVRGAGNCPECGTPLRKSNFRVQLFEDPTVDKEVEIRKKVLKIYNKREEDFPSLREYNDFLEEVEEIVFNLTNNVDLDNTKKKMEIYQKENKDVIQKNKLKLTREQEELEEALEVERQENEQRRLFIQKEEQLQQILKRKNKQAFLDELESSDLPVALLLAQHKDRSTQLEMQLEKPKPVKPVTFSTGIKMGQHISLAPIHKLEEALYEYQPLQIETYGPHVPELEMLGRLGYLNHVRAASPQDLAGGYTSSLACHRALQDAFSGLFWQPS
T2 sequence (Q15131 whole entry): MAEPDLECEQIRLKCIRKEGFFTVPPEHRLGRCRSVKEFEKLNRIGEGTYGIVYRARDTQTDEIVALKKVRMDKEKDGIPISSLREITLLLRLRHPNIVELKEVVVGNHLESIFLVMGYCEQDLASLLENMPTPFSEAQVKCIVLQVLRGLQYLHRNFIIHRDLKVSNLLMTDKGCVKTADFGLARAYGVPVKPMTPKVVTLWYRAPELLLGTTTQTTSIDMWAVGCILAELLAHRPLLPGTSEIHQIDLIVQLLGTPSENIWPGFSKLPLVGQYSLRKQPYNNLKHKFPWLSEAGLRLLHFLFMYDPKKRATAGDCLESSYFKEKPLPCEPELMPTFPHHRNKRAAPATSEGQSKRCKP
Sequence of GSK3A (P49840 whole entry): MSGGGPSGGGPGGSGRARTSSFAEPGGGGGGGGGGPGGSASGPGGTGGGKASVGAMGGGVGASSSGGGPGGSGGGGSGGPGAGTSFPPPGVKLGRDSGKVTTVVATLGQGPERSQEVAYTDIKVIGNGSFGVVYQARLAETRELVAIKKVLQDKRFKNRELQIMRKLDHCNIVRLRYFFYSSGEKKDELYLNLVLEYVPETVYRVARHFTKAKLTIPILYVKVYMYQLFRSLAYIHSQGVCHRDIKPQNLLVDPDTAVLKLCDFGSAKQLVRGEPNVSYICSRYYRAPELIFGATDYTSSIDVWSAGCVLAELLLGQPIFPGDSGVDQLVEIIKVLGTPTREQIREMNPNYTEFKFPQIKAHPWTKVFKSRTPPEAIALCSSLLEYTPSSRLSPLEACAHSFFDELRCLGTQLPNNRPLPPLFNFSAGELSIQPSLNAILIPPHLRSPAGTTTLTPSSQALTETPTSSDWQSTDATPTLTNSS
Sequence of CDK1/CycB (P06493 whole entry): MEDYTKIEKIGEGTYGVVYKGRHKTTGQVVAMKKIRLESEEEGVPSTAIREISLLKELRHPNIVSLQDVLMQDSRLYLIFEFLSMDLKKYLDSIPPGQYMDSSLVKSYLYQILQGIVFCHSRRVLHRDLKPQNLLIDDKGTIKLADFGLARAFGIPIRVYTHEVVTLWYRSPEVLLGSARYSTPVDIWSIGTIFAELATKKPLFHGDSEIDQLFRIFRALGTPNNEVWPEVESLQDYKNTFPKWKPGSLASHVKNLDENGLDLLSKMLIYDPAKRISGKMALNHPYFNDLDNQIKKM
Sequence of CDK1/CycB (P14635 whole entry partner): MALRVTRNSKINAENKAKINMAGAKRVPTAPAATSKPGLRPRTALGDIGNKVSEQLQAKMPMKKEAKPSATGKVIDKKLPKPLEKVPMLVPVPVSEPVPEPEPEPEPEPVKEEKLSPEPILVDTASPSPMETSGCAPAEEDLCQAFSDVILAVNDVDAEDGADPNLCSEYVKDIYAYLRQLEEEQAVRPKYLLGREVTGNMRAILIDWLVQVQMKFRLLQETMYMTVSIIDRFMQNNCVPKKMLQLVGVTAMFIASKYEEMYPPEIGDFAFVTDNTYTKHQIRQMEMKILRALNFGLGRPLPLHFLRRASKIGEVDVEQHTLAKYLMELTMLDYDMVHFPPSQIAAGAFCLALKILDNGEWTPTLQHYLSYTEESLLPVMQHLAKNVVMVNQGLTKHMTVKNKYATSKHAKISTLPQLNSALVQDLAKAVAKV
Sequence of CDK7 (P50613 whole entry): as the sequence (P50613 whole entry) above

Compound: COC[C@@H](C)NC1CCC(Nc2cc(-c3cccc(NCC4(C#N)CCOCC4)n3)c(Cl)cn2)CC1 (stereo partly drawn) [NVP-2]
pIC50 (CDK7/CycH/MNAT1; read-out: CDK7 IC50, Km ATP): < 5.00
pIC50 (CDK9/CycT1; read-out: IC50 CDK9/CycT kinase activity, Km ATP): > 9.29
S(1) score (panel of 468 kinases): 0.005
Kinomescan inhibition of CDK9 (CDK9 [1]): greater than 99%
Kinomescan inhibition of DYRK1B (DYRK1B): greater than 99%
percent inhibited CDK9 (Lys2) labeling (CDK9 [2]): ~63%
percent inhibited CDK6 (Lys2) labeling (CDK6; CRBN−/− MOLT4 cells): −8.6%
percent inhibited CDK6 (Lys2) labeling (CDK6; Wildtype MOLT4 cells): −10%
percent inhibited PCTAIRE1,PCTAIRE3 (Lys2) labeling (PCTAIRE1,PCTAIRE3; CRBN−/− MOLT4 cells): −5.2%
percent inhibited PCTAIRE1,PCTAIRE3 (Lys2) labeling (PCTAIRE1,PCTAIRE3; Wildtype MOLT4 cells): −30.5%
percent inhibited PCTAIRE2 (Lys2) labeling (PCTAIRE2; CRBN−/− MOLT4 cells): 10.3%
percent inhibited PCTAIRE2 (Lys2) labeling (PCTAIRE2; Wildtype MOLT4 cells): 8.1%
percent inhibited PCTAIRE2,PCTAIRE3 (Lys1) labeling (PCTAIRE2,PCTAIRE3; CRBN−/− MOLT4 cells): −15%
percent inhibited PCTAIRE2,PCTAIRE3 (Lys1) labeling (PCTAIRE2,PCTAIRE3; Wildtype MOLT4 cells): −4.7%
percent inhibited GSK3A (Lys2) labeling (GSK3A; CRBN−/− MOLT4 cells): 10%
percent inhibited GSK3A (Lys2) labeling (GSK3A; Wildtype MOLT4 cells): 5.8%
pIC50 (MOLT4 cells [3]; wild-type MOLT4, 72 hours, CellTiter Glo): 8.05
time to induction of apoptosis (PARP and Caspase-3 cleavage) (MOLT4 cells [4]): ≤ 4 h
Annexin V positive cells (MOLT4 cells [5]): ~100%
CDK9 engagement (bio-AT7519 competition) (CDK9 [6]; [14]): engages CDK9 in wildtype and CRBN−/− MOLT4 cells at all concentrations tested
CDK2 engagement (bio-AT7519 competition) (CDK2): unaffected
CDK7 engagement (bio-AT7519 competition) (CDK7): unaffected
CDK9 engagement in lysate (CDK9 [7]): strongly engaged
CDK10 engagement in lysate (CDK10 [8]): strongly engaged
phosphorylation of RNA Pol II CTD Serine 2 [9]: inhibited in a concentration dependent manner
MCL-1 protein level (MCL-1): MCL-1 loss was observed

Compound: CC(C)(C)c1cnc(CSc2cnc(NC(=O)C3CCNCC3)s2)o1 [SNS-032, N-[5-[[[5-(1,1-Dimethylethyl)-2-oxazolyl]methyl]thio]-2-thiazolyl]-4-piperidinecarboxamide]
percent inhibited PCTAIRE2,PCTAIRE3 (Lys1) labeling (PCTAIRE2,PCTAIRE3; CRBN−/− MOLT4 cells): 75.4%
pIC50 (MOLT4 cells [3]; Homo sapiens, MOLT-4, 72 h): 6.76
time to induction of apoptosis (PARP and Caspase-3 cleavage) (MOLT4 cells [4]): ≤ 4 h
CDK9 engagement (bio-AT7519 competition) (CDK9 [6]; [14]): showed engagement
phosphorylation of RNA Pol II CTD Serine 2 [9]: inhibited in a concentration dependent manner

pIC50 (CDK1/CycB): 6.77
pIC50 (CDK2/CycA): 7.21
pIC50 (CDK7/CycH/MNAT1): 6.40
pIC50 (CDK9/CycT1): 8.40
pIC50 (MOLT4 cells [3]; Homo sapiens, MOLT-4, 72 h): 7.30
pIC50 (CRBN−/− MOLT4 cells): 5.44
time for CDK9 levels to return to baseline after washout (CDK9 [11]; [15]): 36 h
time of partial rebound of CDK9 levels after washout (CDK9 [11]; [15]): ≤ 12 h
time to complete CDK9 degradation (CDK9 [11]; MOLT4 cells, 250 nM): 2 h
persistence of CDK9 degradation (CDK9 [11]; MOLT4 cells, 250nM time course): at least 24 hours
concentration inducing complete CDK9 degradation (CDK9 [11]; MOLT4 cells, 6-hour treatment): 250 nM
concentration at which CDK9 degradation decreases (hook effect) (CDK9 [11]; MOLT4 cells, 6 hours): ≥ 5 µM
CDK9 engagement (bio-AT7519 competition) (CDK9 [6]; CRBN−/− MOLT4 cells only): little to no engagement
CDK10 degradation (CDK10 [13]): partial degradation
Compound: CC(C)(C)c1cnc(CSc2cnc(NC(=O)C3CCN(CC(=O)NCCOCCOCCOCCNc4cccc5c4C(=O)N(C4CCC(=O)NC4=O)C5=O)CC3)s2)o1 (stereo not drawn) [THAL-SNS-032]
percent inhibited PCTAIRE1,PCTAIRE3 (Lys2) labeling (PCTAIRE1,PCTAIRE3; CRBN−/− MOLT4 cells): 11.4%
percent inhibited PCTAIRE1,PCTAIRE3 (Lys2) labeling (PCTAIRE1,PCTAIRE3; Wildtype MOLT4 cells): 16.3%
percent inhibited PCTAIRE2,PCTAIRE3 (Lys1) labeling (PCTAIRE2,PCTAIRE3; CRBN−/− MOLT4 cells): 16%
percent inhibited PCTAIRE2,PCTAIRE3 (Lys1) labeling (PCTAIRE2,PCTAIRE3; Wildtype MOLT4 cells): 22.1%
viability after washout (MOLT4 cells [3]; 250nM, 6 hours treatment then washout, 72 hours of growth): more profound decrease in viability after washout compared to NVP-2 or SNS-032
inhibition of proliferation compared to SNS-032 [10]: more potent inhibition of proliferation as compared to SNS-032
CDK9 abundance in proteome-wide analysis (CDK9 [12]): most depleted protein out of 4512 proteins
CDK1 mRNA level relative to DMSO-treated (CDK1 mRNA): around 20%
CDK7 mRNA level relative to DMSO-treated (CDK7 mRNA): around 20%
time to induction of apoptosis (PARP and Caspase-3 cleavage) (MOLT4 cells [4]): ≤ 4 h
phosphorylation of RNA Pol II CTD Serine 2 [9]: inhibited phosphorylation of Serine 2 in a concentration and time-dependent manner
MCL-1 protein level (MCL-1): loss of MCL-1
